# Laboratory results: ChEMBL document CHEMBL3616409, “Optimization of a small molecule probe that restores e-cadherin expression” (Bioorg Med Chem Lett, 2015)
# Legend:
# [1] = Restoration of e-cadherin expression in human SW620 cells at 10 uM by in-cell-western assay relative to control; type: functional, cell-based; settings: SW-620
# Summary of the method: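 In-Cell-Western immunofluorescence read-out of e-cadherin in SW620 colon carcinoma cells after treatment at 10 μM; value is average fold change from two assessments.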
# [2] = Restoration of e-cadherin expression in human SW620 cells by in-cell-western assay; type: functional, cell-based; settings: SW-620
# [3] = Fraction unbound in rat; type: ADME, organism-based; settings: in vivo
# Rattus norvegicus = experiment: Clearance in Sprague-Dawley rat at 1 mg/kg, iv; type: ADME, organism-based; settings: in vivo
# Summary of the method: (§1)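 Single 1 mg/kg intravenous dose in male Sprague-Dawley rats; clearance and half-life from plasma pharmacokinetics.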
# [4] = Fraction unbound in mouse; type: ADME, organism-based; settings: in vivo
# [5] = Intrinsic clearance in rat microsomes; type: ADME, Microsome
# Cytochrome P450 3A4 = Cytochrome P450 3A4 (Homo sapiens, UniProt P08684); experiment: Inhibition of CYP3A4 (unknown origin); type: ADME
# Cytochrome P450 2D6 = Cytochrome P450 2D6 (Homo sapiens, UniProt P10635); experiment: Inhibition of CYP2D6 (unknown origin); type: ADME
# [6] = Half life in Sprague-Dawley rat at 1 mg/kg, iv; type: ADME, organism-based; settings: in vivo; summary of the method: as §1
# Cytochrome P450 1A2 = molecular target: T1, Cytochrome P450 1A2 (Homo sapiens, UniProt P05177); experiment: Inhibition of CYP1A2 (unknown origin); type: ADME
# T1 sequence (P05177 whole entry): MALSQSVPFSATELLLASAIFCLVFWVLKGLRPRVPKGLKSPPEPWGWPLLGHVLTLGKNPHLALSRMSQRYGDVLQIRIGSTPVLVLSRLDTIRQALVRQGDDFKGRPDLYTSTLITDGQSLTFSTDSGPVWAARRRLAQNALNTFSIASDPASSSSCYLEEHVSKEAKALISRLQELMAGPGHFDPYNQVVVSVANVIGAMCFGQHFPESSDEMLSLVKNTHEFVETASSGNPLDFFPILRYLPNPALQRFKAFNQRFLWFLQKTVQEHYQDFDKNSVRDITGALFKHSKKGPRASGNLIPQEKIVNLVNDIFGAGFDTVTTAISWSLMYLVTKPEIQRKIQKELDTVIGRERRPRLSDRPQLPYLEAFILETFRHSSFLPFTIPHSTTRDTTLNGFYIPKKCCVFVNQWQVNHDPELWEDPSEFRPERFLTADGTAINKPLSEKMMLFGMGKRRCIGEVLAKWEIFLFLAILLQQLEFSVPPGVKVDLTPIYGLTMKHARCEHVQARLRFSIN
# Summary of the method: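 CYP1A2 was assessed in a P450 isozyme panel with 3A4, 2C9 and 2D6. The compound was tested at 30 μM, and the value is reported as a threshold relative to that concentration.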
# [7] = Intrinsic clearance in mouse microsomes; type: ADME, Microsome
# Cytochrome P450 2C9 = Cytochrome P450 2C9 (Homo sapiens, UniProt P11712); experiment: Inhibition of CYP2C9 (unknown origin); type: ADME
# [8] = Fraction unbound in human; type: ADME, organism-based; settings: in vivo
# [9] = Intrinsic clearance in human microsomes; type: ADME, Microsome
# Cytochrome P450 3A4, sequence (P08684 whole entry): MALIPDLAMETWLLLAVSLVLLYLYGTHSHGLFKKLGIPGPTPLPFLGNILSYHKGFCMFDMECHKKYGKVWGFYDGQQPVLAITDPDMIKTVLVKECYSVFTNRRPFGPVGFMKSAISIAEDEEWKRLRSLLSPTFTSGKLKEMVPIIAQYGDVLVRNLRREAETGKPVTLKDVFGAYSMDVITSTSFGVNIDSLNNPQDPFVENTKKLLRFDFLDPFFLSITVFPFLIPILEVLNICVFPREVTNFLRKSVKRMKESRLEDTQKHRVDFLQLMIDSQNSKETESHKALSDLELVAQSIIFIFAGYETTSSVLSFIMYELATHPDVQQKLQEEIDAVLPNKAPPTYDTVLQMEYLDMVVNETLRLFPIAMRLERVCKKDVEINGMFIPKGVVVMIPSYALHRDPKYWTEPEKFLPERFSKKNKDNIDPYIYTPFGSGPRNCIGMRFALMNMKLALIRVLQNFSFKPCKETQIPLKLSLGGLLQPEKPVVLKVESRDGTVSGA
# Cytochrome P450 2D6, sequence (P10635 whole entry): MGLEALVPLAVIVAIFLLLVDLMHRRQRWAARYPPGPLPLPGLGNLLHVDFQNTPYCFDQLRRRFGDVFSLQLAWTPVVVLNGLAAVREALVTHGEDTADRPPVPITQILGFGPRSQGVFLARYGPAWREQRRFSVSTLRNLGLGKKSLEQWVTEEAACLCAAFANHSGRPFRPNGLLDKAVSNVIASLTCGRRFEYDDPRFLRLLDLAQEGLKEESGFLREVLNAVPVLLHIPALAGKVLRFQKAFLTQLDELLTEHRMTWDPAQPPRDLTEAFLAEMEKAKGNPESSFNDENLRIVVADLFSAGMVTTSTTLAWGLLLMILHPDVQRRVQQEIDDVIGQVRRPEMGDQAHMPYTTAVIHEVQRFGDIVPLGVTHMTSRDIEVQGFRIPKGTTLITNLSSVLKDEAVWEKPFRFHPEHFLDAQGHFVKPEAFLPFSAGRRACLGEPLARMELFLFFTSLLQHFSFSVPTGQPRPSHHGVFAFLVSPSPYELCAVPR
# Cytochrome P450 2C9, sequence (P11712 whole entry): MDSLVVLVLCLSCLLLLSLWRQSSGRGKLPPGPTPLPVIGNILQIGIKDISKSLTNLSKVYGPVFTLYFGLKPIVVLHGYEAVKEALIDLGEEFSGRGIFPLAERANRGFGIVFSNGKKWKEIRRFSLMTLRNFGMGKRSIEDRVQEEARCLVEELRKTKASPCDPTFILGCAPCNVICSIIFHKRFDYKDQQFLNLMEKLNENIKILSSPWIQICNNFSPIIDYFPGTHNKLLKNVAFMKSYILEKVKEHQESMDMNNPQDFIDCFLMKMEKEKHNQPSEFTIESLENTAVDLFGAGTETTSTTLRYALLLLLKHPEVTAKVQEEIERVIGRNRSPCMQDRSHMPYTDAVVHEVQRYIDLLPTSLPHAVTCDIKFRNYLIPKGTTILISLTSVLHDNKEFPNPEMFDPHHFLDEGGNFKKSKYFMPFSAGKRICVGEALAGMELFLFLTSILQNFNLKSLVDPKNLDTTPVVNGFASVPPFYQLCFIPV
EC50 [2] [µM],Structure (SMILES),fold change (FC) [1],also measured
–,O=C(NCCCNCc1ccc(O)c(O)c1)c1cc(-c2ccccc2)on1,1.54,–
–,O=C(NCCCNC(=O)c1cc(-c2ccccc2)[nH]n1)c1ccncc1,1.29,–
–,Cc1ncc(CNCCCNC(=O)c2cc(-c3ccccc3)on2)o1,1.5,–
4.8,O=C(NCCCNC(=O)c1nccs1)c1cc(-c2ccccc2)on1,–,–
–,O=C(NCCCCNC(=O)c1cccs1)c1cc(-c2cccs2)on1,3.04,–
5.6,Cc1ccc(C(=O)NCCCCNC(=O)c2cc(-c3ccccc3)on2)c(O)n1,–,–
–,COc1cncc(CNCCCNC(=O)c2cc(-c3ccccc3)on2)c1,3.58,–
–,O=C(NCCCN1CCOCC1)c1n[nH]c2ccccc12,0.63,–
–,O=C(NCCCNC(=O)c1cc(-c2ccccc2)on1)c1cccnc1,3.05,–
5,O=C(NCCCCNC(=O)c1cc(-c2cccs2)on1)c1cccnc1,–,–
–,O=C(NCCCNCc1cccnc1)c1cc(-c2ccccc2)on1,3.06,–
4.7,O=C(NCCCCc1ccncc1)c1cc(-c2ccco2)on1,–,–
–,Cn1nc(C(=O)NCCCCc2ccncc2)cc1-c1ccccc1,1.38,–
15,CC(=O)n1cc(CNCCCNC(=O)c2cc(-c3ccccc3)on2)c2ccccc21,–,–
3.7,O=C(Cc1ccccc1O)NCCCNC(=O)c1cc(-c2ccccc2)on1,–,–
–,Cc1cc(CNCCCNC(=O)c2cc(-c3ccccc3)on2)on1,3.4,–
–,O=C(NCCCCNC(=O)c1cc(-c2ccccc2)on1)c1ccc(O)c(O)c1,2.69,–
12.6,O=C(Cc1c[nH]c2ccccc12)NCCCCNC(=O)c1cc(-c2ccccc2)on1,–,–
–,O=C(NCCCn1ccnc1)c1noc2ccccc12,1.21,–
–,O=C(NCCCNCc1c[nH]c2ncccc12)c1cc(-c2ccccc2)on1,1.67,–

EC50 [2] [µM],Structure (SMILES),fold change (FC) [1],also measured
–,O=C(NCCCCNC(=O)c1cccnc1O)c1cc(-c2ccccc2)on1,5.23,Fu [3]: 0.11; clearance (Rattus norvegicus): 18 mL/min/kg; Fu [4]: 0.19; clearance [5]: 33 mL/min/kg; IC50 (Cytochrome P450 3A4): > 30 µM; IC50 (Cytochrome P450 2D6): > 30 µM; half-life [6]: 7.6 h; IC50 (Cytochrome P450 1A2): > 30 µM; clearance [7]: 180 mL/min/kg; IC50 (Cytochrome P450 2C9): > 30 µM; Fu [8]: 0.01; clearance [9]: 0 mL/min/kg
–,O=C(NCCCNCc1ccccc1O)c1cc(-c2ccccc2)on1,3.59,–
–,O=C(NCCCCNC(=O)c1cc(-c2ccccc2)on1)c1cocn1,3.35,–
5.3,[N-]=[N+]=Nc1ccnc(NCCCNC(=O)c2cc(-c3ccccc3)on2)n1,–,–
–,O=C(NCCCNC(=O)c1n[nH]c2ccccc12)c1cc(-c2ccccc2)on1,1.62,–
–,O=C(NCCCNCc1c[nH]c2ccccc12)c1cc(-c2ccccc2)on1,1.44,–
–,CC(CNC(=O)c1cc(-c2cccs2)on1)c1ccncc1 (stereo unspecified),0.32,–
–,O=C(NCCCNC(=O)c1cc(Br)ccc1O)c1cc(-c2ccccc2)on1,2.43,–
–,O=C(NCCCCNC(=O)c1cc(I)ccc1O)c1cc(-c2ccccc2)on1,2.43,–
–,Cc1c(C(=O)NCCCCc2ccncc2)nn(C)c1-c1ccccc1,0.75,–
12,N#Cc1ccnc(NCCCNC(=O)c2cc(-c3ccccc3)on2)c1,–,–
8.8,O=C(NCCCNC(=O)c1cc(-c2ccccc2)on1)c1ccncc1,–,–
–,O=C(NCCCCNC(=O)c1c[nH]c2ccccc12)c1cc(-c2ccccc2)on1,2.39,–
–,O=C(NCCCCNC(=O)c1cc(-c2ccccc2)on1)c1cscn1,3.7,–
7.1,O=C(NCCCCNC(=O)c1cc(-c2ccccc2)on1)c1cccnc1,–,–
–,O=C(NCCCNCc1ccccn1)c1cc(-c2ccccc2)on1,2.52,–
5.6,Nc1cncc(C(=O)NCCCCNC(=O)c2cc(-c3cccs3)on2)n1,–,–
–,O=C(NCCCNCc1ccc(O)cc1O)c1cc(-c2ccccc2)on1,2.33,–
4.6,O=C(NCCCCNC(=O)c1ccc(Cl)o1)c1cc(-c2ccccc2)on1,–,–
